Measured values taken from ChEMBL document CHEMBL2040809, “Synthesis and biological activity evaluation of cytidine-5'-deoxy-5-fluoro-N-[(alkoxy/aryloxy)] carbonyl-cyclic 2',3'-carbonates” (Eur J Med Chem, 2012).
Values after ≈ are worked out from the molar mass of the structure shown.

Tested on: Salmonella typhimurium
Experiment: Mutagenic activity in Salmonella typhimurium TA102 at 0.312 to 5 mg/plate measured after incubation of upside down for 48 hrs in presence of liver S9 mixture
Type: toxicity, organism-based
Conditions: salmonella enterica subsp. enterica serovar typhimurium, s9, 48 h
Procedure, shortened: (§1)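 Plate incorporation trial (Trial I) with histidine-dependent auxotrophs. Revertant colonies are counted against the concurrent vehicle control. Each dose and each control, including negative, vehicle and positive reference mutagens, run in triplicate plates.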
For `CCC(C)COC(=O)Nc1nc(=O)n([C@@H]2O[C@H](C)[C@H]3OC(=O)O[C@H]32)cc1F` (some centres undefined), the Activity was “Non-toxic”.

Tested on: Salmonella typhimurium
Experiment: Mutagenic activity in Salmonella typhimurium TA100 at 0.312 to 5 mg/plate measured after incubation of upside down for 48 hrs in absence of liver S9 mixture
Type: toxicity, organism-based
Conditions: salmonella enterica subsp. enterica serovar typhimurium
Procedure, shortened: as §1
For `CCC(C)COC(=O)Nc1nc(=O)n([C@@H]2O[C@H](C)[C@H]3OC(=O)O[C@H]32)cc1F` (some centres undefined), the Activity was “Non-toxic”.

Tested on: Salmonella typhimurium
Experiment: Mutagenic activity in Salmonella typhimurium TA1535 at 0.312 to 5 mg/plate preincubated for 20 mins before addition in absence of liver S9 mixture
Type: toxicity, organism-based
Conditions: salmonella enterica subsp. enterica serovar typhimurium
Procedure, shortened: (§2)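 Pre-incubation trial (Trial II) with histidine-dependent auxotrophs. Test solution is pre-incubated with bacterial suspension and S9 mix (10% v/v) or substitution buffer before plating on selective agar. Revertant colonies are counted against the concurrent vehicle control. Triplicate plates per dose and per control (negative, vehicle, positive reference mutagens).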
In the case of `CCC(C)COC(=O)Nc1nc(=O)n([C@@H]2O[C@H](C)[C@H]3OC(=O)O[C@H]32)cc1F` (some centres undefined), the Activity is reported as “Non-toxic”.

Tested on: MCF7
Experiment: Cytotoxicity against human MCF7 cells after 3 days MTT assay
Type: functional, cell-based
Conditions: MCF7, 72 h
Procedure, shortened: (§3)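 Cells held as monolayers in DMEM with 10% supplement. Seeded in 96-well plates on day 0 at densities set by doubling time: 1 × 10⁴/mL for HeLa and NCI-69, 2 × 10⁴/mL for MCF-7, 3 × 10⁴/mL for PZ-HPV-7. Five dilutions (10⁻⁸–5 × 10⁻⁶ mol/l), freshly prepared, added for 72 h. Growth read by MTT (succinate dehydrogenase activity); IC50 derived.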
`CCC(C)COC(=O)Nc1nc(=O)n([C@@H]2O[C@H](C)[C@H]3OC(=O)O[C@H]32)cc1F` (some centres undefined) gave an IC50 of 70 µg/mL (≈ 182 µM).

Tested on: Salmonella typhimurium
Experiment: Mutagenic activity in Salmonella typhimurium TA1537 at 0.312 to 5 mg/plate measured after incubation of upside down for 48 hrs in absence of liver S9 mixture
Type: toxicity, organism-based
Conditions: salmonella enterica subsp. enterica serovar typhimurium
Procedure, shortened: as §1
In the case of `CCC(C)COC(=O)Nc1nc(=O)n([C@@H]2O[C@H](C)[C@H]3OC(=O)O[C@H]32)cc1F` (some centres undefined), the Activity is reported as “Non-toxic”.

Tested on: Salmonella typhimurium
Experiment: Mutagenic activity in Salmonella typhimurium TA98 at 0.312 to 5 mg/plate preincubated for 20 mins before addition in absence of liver S9 mixture
Type: toxicity, organism-based
Conditions: salmonella enterica subsp. enterica serovar typhimurium
Procedure, shortened: as §2
With `CCC(C)COC(=O)Nc1nc(=O)n([C@@H]2O[C@H](C)[C@H]3OC(=O)O[C@H]32)cc1F` (some centres undefined) the Activity was “Non-toxic”.

Tested on: Salmonella typhimurium
Experiment: Mutagenic activity in Salmonella typhimurium TA102 at 0.312 to 5 mg/plate measured after incubation of upside down for 48 hrs in absence of liver S9 mixture
Type: toxicity, organism-based
Conditions: salmonella enterica subsp. enterica serovar typhimurium
Procedure, shortened: as §1
In the case of `CCC(C)COC(=O)Nc1nc(=O)n([C@@H]2O[C@H](C)[C@H]3OC(=O)O[C@H]32)cc1F` (some centres undefined), the Activity is reported as “Non-toxic”.

Tested on: Salmonella typhimurium
Experiment: Mutagenic activity in Salmonella typhimurium TA100 at 0.312 to 5 mg/plate preincubated for 20 mins before addition in absence of liver S9 mixture
Type: toxicity, organism-based
Conditions: salmonella enterica subsp. enterica serovar typhimurium
Procedure, shortened: as §2
In the case of `CCC(C)COC(=O)Nc1nc(=O)n([C@@H]2O[C@H](C)[C@H]3OC(=O)O[C@H]32)cc1F` (some centres undefined), the Activity is reported as “Non-toxic”.

Tested on: Salmonella typhimurium
Experiment: Mutagenic activity in Salmonella typhimurium TA1537 at 0.312 to 5 mg/plate measured after incubation of upside down for 48 hrs in presence of liver S9 mixture
Type: toxicity, organism-based
Conditions: salmonella enterica subsp. enterica serovar typhimurium, s9, 48 h
Procedure, shortened: as §1
For `CCC(C)COC(=O)Nc1nc(=O)n([C@@H]2O[C@H](C)[C@H]3OC(=O)O[C@H]32)cc1F` (some centres undefined), the Activity was “Non-toxic”.

Tested on: Salmonella typhimurium
Experiment: Mutagenic activity in Salmonella typhimurium TA1535 at 0.312 to 5 mg/plate preincubated for 20 mins before addition in presence of liver S9 mixture
Type: toxicity, organism-based
Conditions: salmonella enterica subsp. enterica serovar typhimurium
Procedure, shortened: as §2
For `CCC(C)COC(=O)Nc1nc(=O)n([C@@H]2O[C@H](C)[C@H]3OC(=O)O[C@H]32)cc1F` (some centres undefined), the Activity was “Non-toxic”.

Tested on: Salmonella typhimurium
Experiment: Mutagenic activity in Salmonella typhimurium TA1537 at 0.312 to 5 mg/plate preincubated for 20 mins before addition in presence of liver S9 mixture
Type: toxicity, organism-based
Conditions: salmonella enterica subsp. enterica serovar typhimurium
Procedure, shortened: as §2
For `CCC(C)COC(=O)Nc1nc(=O)n([C@@H]2O[C@H](C)[C@H]3OC(=O)O[C@H]32)cc1F` (some centres undefined), the Activity was “Non-toxic”.

Tested on: Salmonella typhimurium
Experiment: Mutagenic activity in Salmonella typhimurium TA98 at 0.312 to 5 mg/plate measured after incubation of upside down for 48 hrs in absence of liver S9 mixture
Type: toxicity, organism-based
Conditions: salmonella enterica subsp. enterica serovar typhimurium
Procedure, shortened: as §1
With `CCC(C)COC(=O)Nc1nc(=O)n([C@@H]2O[C@H](C)[C@H]3OC(=O)O[C@H]32)cc1F` (some centres undefined) the Activity was “Non-toxic”.

Tested on: not listed separately
Experiment: Cytotoxicity against human PZ-HPV-7 cells after 3 days MTT assay
Type: functional, cell-based
Conditions: 72 h
Procedure, shortened: as §3
Work on `CCC(C)COC(=O)Nc1nc(=O)n([C@@H]2O[C@H](C)[C@H]3OC(=O)O[C@H]32)cc1F` (some centres undefined) yielded an IC50 of 200 µg/mL (≈ 519 µM).

Tested on: Salmonella typhimurium
Experiment: Mutagenic activity in Salmonella typhimurium TA1537 at 0.312 to 5 mg/plate preincubated for 20 mins before addition in absence of liver S9 mixture
Type: toxicity, organism-based
Conditions: salmonella enterica subsp. enterica serovar typhimurium
Procedure, shortened: as §2
In the case of `CCC(C)COC(=O)Nc1nc(=O)n([C@@H]2O[C@H](C)[C@H]3OC(=O)O[C@H]32)cc1F` (some centres undefined), the Activity is reported as “Non-toxic”.

Tested on: Salmonella typhimurium
Experiment: Mutagenic activity in Salmonella typhimurium TA102 at 0.312 to 5 mg/plate preincubated for 20 mins before addition in presence of liver S9 mixture
Type: toxicity, organism-based
Conditions: salmonella enterica subsp. enterica serovar typhimurium
Procedure, shortened: as §2
In the case of `CCC(C)COC(=O)Nc1nc(=O)n([C@@H]2O[C@H](C)[C@H]3OC(=O)O[C@H]32)cc1F` (some centres undefined), the Activity is reported as “Non-toxic”.

Tested on: Salmonella typhimurium
Experiment: Mutagenic activity in Salmonella typhimurium TA102 at 0.312 to 5 mg/plate preincubated for 20 mins before addition in absence of liver S9 mixture
Type: toxicity, organism-based
Conditions: salmonella enterica subsp. enterica serovar typhimurium
Procedure, shortened: as §2
For `CCC(C)COC(=O)Nc1nc(=O)n([C@@H]2O[C@H](C)[C@H]3OC(=O)O[C@H]32)cc1F` (some centres undefined), the Activity was “Non-toxic”.

Tested on: HeLa
Experiment: Cytotoxicity against human HeLa cells after 3 days MTT assay
Type: functional, cell-based
Conditions: 72 h
Procedure, shortened: as §3
For `CCC(C)COC(=O)Nc1nc(=O)n([C@@H]2O[C@H](C)[C@H]3OC(=O)O[C@H]32)cc1F` (some centres undefined), the IC50 was 0.18 µg/mL (≈ 0.467 µM).

Tested on: Salmonella typhimurium
Experiment: Mutagenic activity in Salmonella typhimurium TA1535 at 0.312 to 5 mg/plate measured after incubation of upside down for 48 hrs in presence of liver S9 mixture
Type: toxicity, organism-based
Conditions: salmonella enterica subsp. enterica serovar typhimurium, s9, 48 h
Procedure, shortened: as §1
With `CCC(C)COC(=O)Nc1nc(=O)n([C@@H]2O[C@H](C)[C@H]3OC(=O)O[C@H]32)cc1F` (some centres undefined) the Activity was “Non-toxic”.

Tested on: Salmonella typhimurium
Experiment: Mutagenic activity in Salmonella typhimurium TA98 at 0.312 to 5 mg/plate measured after incubation of upside down for 48 hrs in presence of liver S9 mixture
Type: toxicity, organism-based
Conditions: salmonella enterica subsp. enterica serovar typhimurium, s9, 48 h
Procedure, shortened: as §1
For `CCC(C)COC(=O)Nc1nc(=O)n([C@@H]2O[C@H](C)[C@H]3OC(=O)O[C@H]32)cc1F` (some centres undefined), the Activity was “Non-toxic”.

Tested on: Salmonella typhimurium
Experiment: Mutagenic activity in Salmonella typhimurium TA98 at 0.312 to 5 mg/plate preincubated for 20 mins before addition in presence of liver S9 mixture
Type: toxicity, organism-based
Conditions: salmonella enterica subsp. enterica serovar typhimurium
Procedure, shortened: as §2
In the case of `CCC(C)COC(=O)Nc1nc(=O)n([C@@H]2O[C@H](C)[C@H]3OC(=O)O[C@H]32)cc1F` (some centres undefined), the Activity is reported as “Non-toxic”.

Tested on: Salmonella typhimurium
Experiment: Mutagenic activity in Salmonella typhimurium TA100 at 0.312 to 5 mg/plate preincubated for 20 mins before addition in presence of liver S9 mixture
Type: toxicity, organism-based
Conditions: salmonella enterica subsp. enterica serovar typhimurium
Procedure, shortened: as §2
For `CCC(C)COC(=O)Nc1nc(=O)n([C@@H]2O[C@H](C)[C@H]3OC(=O)O[C@H]32)cc1F` (some centres undefined), the Activity was “Non-toxic”.

Tested on: Salmonella typhimurium
Experiment: Mutagenic activity in Salmonella typhimurium TA100 at 0.312 to 5 mg/plate measured after incubation of upside down for 48 hrs in presence of liver S9 mixture
Type: toxicity, organism-based
Conditions: salmonella enterica subsp. enterica serovar typhimurium, s9, 48 h
Procedure, shortened: as §1
For `CCC(C)COC(=O)Nc1nc(=O)n([C@@H]2O[C@H](C)[C@H]3OC(=O)O[C@H]32)cc1F` (some centres undefined), the Activity was “Non-toxic”.

Tested on: NCI-H69
Experiment: Cytotoxicity against human NCI-H69 cells after 3 days MTT assay
Type: functional, cell-based
Conditions: NCI-H69, 72 h
Procedure, shortened: as §3
`CCC(C)COC(=O)Nc1nc(=O)n([C@@H]2O[C@H](C)[C@H]3OC(=O)O[C@H]32)cc1F` (some centres undefined) gave an IC50 of 330 µg/mL (≈ 856 µM).

Tested on: Salmonella typhimurium
Experiment: Mutagenic activity in Salmonella typhimurium TA1535 at 0.312 to 5 mg/plate measured after incubation of upside down for 48 hrs in absence of liver S9 mixture
Type: toxicity, organism-based
Conditions: salmonella enterica subsp. enterica serovar typhimurium
Procedure, shortened: as §1
With `CCC(C)COC(=O)Nc1nc(=O)n([C@@H]2O[C@H](C)[C@H]3OC(=O)O[C@H]32)cc1F` (some centres undefined) the Activity was “Non-toxic”.
